Data published in article PMC3889630 (European Journal of Clinical Pharmacology, 2013).
Entries after “also recorded” stand apart in the source; their conditions may differ. Like-named read-outs stand apart in the source and are kept apart here.

How the values were obtained:
[1] = cited from earlier work
[2] = Safety and tolerability after single 50 mg DTG dose; assay type: in vivo, human; conditions: both groups
Outline: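 Open-label single-dose study in HIV-seronegative adults aged 18–70 y: 8 with severe renal impairment (24-h urine CLcr <30 mL/min) and 8 healthy (CLcr >90 mL/min), matched for gender, age (±5 y) and BMI (±25 %). Each took one 50 mg tablet in the morning, fasted, and stayed housed until the last PK sample. Clinical and laboratory safety checks throughout, plus follow-up 7–10 days post-dose.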

[3] = assay type: in vitro ADME, human
[4] = treatment-naïve subjects, SPRING-1; cited from earlier work
[5] = co-administration with darunavir/ritonavir, Phase 1 study; cited from earlier work
[6] = assay type: in vivo, human
Outline: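 Severe renal impairment group (CLcr <30 mL/min) and matched healthy group (>90 mL/min), n=8 each, took one fasted morning 50 mg tablet. Total DTG and DTG-glucuronide measured by validated LC-MS/MS after acetonitrile extraction. Non-compartmental parameters log-transformed and compared by ANCOVA (gender fixed; age, BMI covariates) as geometric LS mean ratio impaired/healthy with 90 % CI.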

[7] = cited from earlier work; remark: listed apart in the source
HIV = conditions: stated in discussion, no reference given; cited from earlier work

SMILES | share of DTG among drug-related components circulating in plasma [1] [%] | renal elimination of unchanged drug ([1]; human) | deaths or serious adverse events [2] | intensity of adverse events [2] | tolerability [2] | GLS mean unbound plasma DTG concentration lower in renal impaired subjects ([3]; 3-hour time point) [%] | GLS mean unbound plasma DTG concentration lower in renal impaired subjects ([3]; 24-hour time point) [%] | effect of renal impairment on DTG fraction unbound in plasma ([3]; severe renal impairment vs healthy) | reduction in DTG exposure between the 50 mg and 10 mg once-daily doses [4] [%] | reduction of DTG trough concentration by DRV/r [5] [%] | mean elimination half-life shorter in renal impairment compared to controls ([6]; 50 mg single oral dose) [%] | correlation between creatinine clearance and DTG PK parameters ([6]; Pearson, p > 0.1) | Cmax ([6]; human, plasma, oral, 50 mg, Cmax, range of values, DTG, healthy subjects) [ng/mL] | bound to plasma proteins [7] | antiviral activity (HIV) | t1/2 ratio of DTG-Gluc to DTG ([6]; both groups of subjects) | glucuronide exposure relative to parent DTG based on molar ratios ([6]; renally-impaired population) [%]
C[C@@H]1CCO[C@H]2Cn3cc(C(=O)NCc4ccc(F)cc4F)c(=O)c(O)c3C(=O)N12 [DTG, Dolutegravir] | > 97 | < 1 % of the dose | No deaths or serious adverse events | mild (Grade 1) | well tolerated | 14 | 49 | did not affect; also recorded: similar | 75 | 38 | 18 | No significant correlation | 820 to 3200 | greater than 99% | – | – | –
C[C@@H]1CCO[C@H]2Cn3cc(C(=O)NCc4ccc(F)cc4F)c(=O)c(O[C@@H]4O[C@H](C(=O)O)[C@@H](O)[C@H](O)[C@H]4O)c3C(=O)N12 [DTG-Gluc, DTG-glucuronide] | – | – | – | – | – | – | – | – | – | – | – | – | – | – | no antiviral activity | ~1 | < 10
